Results reported in ChEMBL document CHEMBL1127053, “3,4-Dimethyl-4-(3-hydroxyphenyl)piperidines: opioid antagonists with potent anorectant activity” (J Med Chem, 1993).

Experiments:
[1] = molecular target: D(2) dopamine receptor (Rattus norvegicus, UniProt P61169); assay: Tested for affinity against dopamine D2 receptor using […] in rat brain; format: tissue-based
[2] = test system: Rattus norvegicus; assay: Tested for concentration required to reduce the food consumption by 20 % subcutaneously; format: functional; settings: Rattus norvegicus, sc; read-out: ED50
How it was run: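 Obese Zucker rats, 3-4 months old, trained to eat only 8 am-4 pm. Groups of 4 (2 male, 2 female), with one saline control group daily. Compound in saline with 10% DMSO, given sc on 3 consecutive days, typical doses 5.0-0.08 mg/kg (0.02-20 in some cases). Intake measured over the first 4 h. ED20 from regression of the linear portion of the dose-response curve.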

[3] = molecular target: D(1A) dopamine receptor (Rattus norvegicus, UniProt P18901); assay: Tested for affinity against dopamine D1 receptor using [3H]SCH-23,390 in rat brain; format: tissue-based
[4] = molecular target: Dopamine receptor; assay: Tested for affinity against dopamine autoreceptor using [3H]apomorphine in rat brain; format: tissue-based
[5] = molecular target: Adrenergic receptor beta (Rattus norvegicus, UniProt P18090+P10608+P26255); assay: Tested for affinity against beta-adrenergic using [3H]dihydroalprenolol in rat brain; format: tissue-based
How it was run: (§1)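 Radioligand binding in cortical membranes from male Sprague-Dawley rats (110-150 g). Ligands: [3H]serotonin for 5-HT1, [3H]QNB for muscarinic, [3H]WB4101 for α1, [3H]clonidine for α2, [3H]dihydroalprenolol for β-adrenergic.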

[6] = Tested for affinity against phencyclidine using [3H]phencyclidine in rat brain; format: tissue-based
[7] = molecular target: Delta-type opioid receptor (Rattus norvegicus, UniProt P33533); assay: Binding affinity towards delta-opioid receptor by displacement of [3H]DADL in rat brain homogenates; format: tissue-based
How it was run: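 Radioligand displacement. Kappa: [3H]EKC, guinea pig cortex, with fentanyl and DADL added to block mu/delta binding. Delta: [3H]DADL, rat brain homogenate.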

[8] = molecular target: T1, Adrenergic receptor alpha-2 (Rattus norvegicus, UniProt P22086+P19328+P22909); assay: Tested for affinity against alpha-2-adrenergic using [3H]clonidine in rat brain; format: tissue-based; how it was run: as §1
T1 sequence (P22086 whole entry): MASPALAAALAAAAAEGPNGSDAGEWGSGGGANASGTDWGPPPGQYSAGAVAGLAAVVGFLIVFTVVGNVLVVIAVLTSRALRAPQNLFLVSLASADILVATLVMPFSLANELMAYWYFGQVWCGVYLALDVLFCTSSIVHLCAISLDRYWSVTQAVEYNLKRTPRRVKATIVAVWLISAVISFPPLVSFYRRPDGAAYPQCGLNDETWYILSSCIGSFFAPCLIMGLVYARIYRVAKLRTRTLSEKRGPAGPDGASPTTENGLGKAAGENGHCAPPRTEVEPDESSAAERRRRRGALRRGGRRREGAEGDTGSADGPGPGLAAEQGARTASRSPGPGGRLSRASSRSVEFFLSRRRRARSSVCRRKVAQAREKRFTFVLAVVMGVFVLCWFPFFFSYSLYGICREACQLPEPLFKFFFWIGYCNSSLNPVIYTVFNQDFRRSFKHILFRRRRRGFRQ
T1 sequence (P19328 whole entry): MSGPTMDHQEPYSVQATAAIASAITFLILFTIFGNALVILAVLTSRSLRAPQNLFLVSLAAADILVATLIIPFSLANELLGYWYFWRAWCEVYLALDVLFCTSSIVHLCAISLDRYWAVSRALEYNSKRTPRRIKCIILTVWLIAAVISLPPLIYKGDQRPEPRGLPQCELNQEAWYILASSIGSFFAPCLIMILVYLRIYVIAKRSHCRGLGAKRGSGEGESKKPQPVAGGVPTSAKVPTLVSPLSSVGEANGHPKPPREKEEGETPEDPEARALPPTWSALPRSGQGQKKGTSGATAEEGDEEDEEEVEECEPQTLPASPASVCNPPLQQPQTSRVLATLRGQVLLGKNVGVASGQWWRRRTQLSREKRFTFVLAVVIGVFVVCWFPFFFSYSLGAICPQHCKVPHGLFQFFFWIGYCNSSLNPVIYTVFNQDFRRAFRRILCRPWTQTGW
T1 sequence (P22909 whole entry): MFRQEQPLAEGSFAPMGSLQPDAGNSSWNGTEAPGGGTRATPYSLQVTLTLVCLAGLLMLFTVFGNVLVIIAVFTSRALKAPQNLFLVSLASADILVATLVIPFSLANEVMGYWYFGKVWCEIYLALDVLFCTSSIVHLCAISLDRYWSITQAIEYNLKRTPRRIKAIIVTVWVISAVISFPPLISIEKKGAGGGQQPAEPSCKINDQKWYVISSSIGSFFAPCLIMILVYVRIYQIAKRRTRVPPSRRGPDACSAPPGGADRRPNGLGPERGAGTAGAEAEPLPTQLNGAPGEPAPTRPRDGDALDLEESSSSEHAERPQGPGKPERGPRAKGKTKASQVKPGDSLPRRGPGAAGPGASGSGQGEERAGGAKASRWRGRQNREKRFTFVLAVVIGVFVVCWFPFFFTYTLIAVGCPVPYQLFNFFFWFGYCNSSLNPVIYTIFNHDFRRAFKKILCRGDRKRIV

[9] = molecular target: Kappa-type opioid receptor (Mus musculus) (UniProt P33534); assay: Antagonist activity towards U50 488 induced kappa opioid receptor by mouse writhing assay at 2.5 mg/kg subcutaneously; format: functional, organism-based; set-up: dose 2.5 mg/kg
How it was run: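 Mouse acetic acid writhing: 0.6% acetic acid ip, writhes counted for 10 min starting 5 min after injection. 5 mice/point, ≥5 doses varied 2-fold, each mouse used once. AD50 = antagonist dose reducing agonist-induced writhing inhibition to 50%.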

[10] = molecular target: Kappa-type opioid receptor (Rattus norvegicus) (UniProt P34975); assay: Antagonism of bremazocine induced kappa receptor diuresis in rats at a concentration of 0.08 mg/kg subcutaneously; format: functional, organism-based; set-up: dose 0.08 mg/kg
How it was run: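 Male Long-Evans hooded rats (350-500 g), reused no more than twice weekly. Bremazocine 0.08 mg/kg sc, test antagonist sc on the opposite side without delay. Rats housed in metabolism cages; urine volume recorded at 2 and 5 h. 3 rats/dose, doses varied 2-fold. AD50 = dose reducing cumulative 5-h induced urination by 50%.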

[11] = molecular target: Muscarinic acetylcholine receptor; assay: Tested for affinity against muscarinic acetylcholine using [3H]quinuclidinyl benzylate in rat brain; format: tissue-based; how it was run: as §1
[12] = molecular target: Delta-type opioid receptor (Mus musculus) (UniProt P32300); settings: Vas deferens; 2 nM
[13] = molecular target: Kappa-type opioid receptor (Cavia porcellus) (UniProt P41144); settings: Ileum, 2 nM
[14] = molecular target: Mu-type opioid receptor (Cavia porcellus) (UniProt P97266); settings: Ileum, 2 nM
Chain of Mu-type opioid receptor (Cavia porcellus) (P97266 whole entry): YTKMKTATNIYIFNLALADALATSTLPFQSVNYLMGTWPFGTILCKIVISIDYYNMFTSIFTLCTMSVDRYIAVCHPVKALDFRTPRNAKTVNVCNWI

Chain of Kappa-type opioid receptor (Cavia porcellus) (P41144 whole entry): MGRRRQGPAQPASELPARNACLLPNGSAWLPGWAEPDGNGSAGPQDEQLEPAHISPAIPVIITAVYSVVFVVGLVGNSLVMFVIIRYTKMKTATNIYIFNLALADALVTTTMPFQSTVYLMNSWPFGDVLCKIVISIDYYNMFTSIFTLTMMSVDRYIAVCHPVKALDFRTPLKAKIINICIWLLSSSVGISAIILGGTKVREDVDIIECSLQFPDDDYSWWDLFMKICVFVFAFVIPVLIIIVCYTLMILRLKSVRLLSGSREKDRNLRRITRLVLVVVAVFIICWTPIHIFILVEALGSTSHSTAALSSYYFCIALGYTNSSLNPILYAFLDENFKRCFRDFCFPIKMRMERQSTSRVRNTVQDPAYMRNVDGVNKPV
Chain of Kappa-type opioid receptor (Mus musculus) (P33534 whole entry): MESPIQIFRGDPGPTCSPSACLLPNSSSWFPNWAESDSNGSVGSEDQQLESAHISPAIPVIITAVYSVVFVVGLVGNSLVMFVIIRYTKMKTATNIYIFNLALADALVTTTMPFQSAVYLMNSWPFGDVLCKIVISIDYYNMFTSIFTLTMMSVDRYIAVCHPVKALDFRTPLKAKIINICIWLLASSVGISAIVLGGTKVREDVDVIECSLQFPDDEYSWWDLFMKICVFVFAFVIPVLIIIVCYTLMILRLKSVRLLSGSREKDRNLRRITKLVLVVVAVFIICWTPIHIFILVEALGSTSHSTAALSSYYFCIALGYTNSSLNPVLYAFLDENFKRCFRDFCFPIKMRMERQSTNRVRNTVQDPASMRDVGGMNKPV
Chain of Delta-type opioid receptor (Mus musculus) (P32300 whole entry): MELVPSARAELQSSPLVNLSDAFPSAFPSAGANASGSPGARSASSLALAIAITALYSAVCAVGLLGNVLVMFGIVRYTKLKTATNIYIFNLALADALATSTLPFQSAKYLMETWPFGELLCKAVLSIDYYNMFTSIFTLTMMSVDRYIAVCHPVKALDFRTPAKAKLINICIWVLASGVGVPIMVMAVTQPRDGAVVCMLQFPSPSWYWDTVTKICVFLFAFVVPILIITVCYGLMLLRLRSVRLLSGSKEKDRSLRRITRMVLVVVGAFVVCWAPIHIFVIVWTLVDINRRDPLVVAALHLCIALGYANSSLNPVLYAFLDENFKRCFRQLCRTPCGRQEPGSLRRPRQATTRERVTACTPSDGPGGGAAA
Chain of Kappa-type opioid receptor (Rattus norvegicus) (P34975 whole entry): as the sequence (P33534 whole entry) above, with D11E, S17A, S51P, A308V counted along it
Chain of D(1A) dopamine receptor (P18901 whole entry): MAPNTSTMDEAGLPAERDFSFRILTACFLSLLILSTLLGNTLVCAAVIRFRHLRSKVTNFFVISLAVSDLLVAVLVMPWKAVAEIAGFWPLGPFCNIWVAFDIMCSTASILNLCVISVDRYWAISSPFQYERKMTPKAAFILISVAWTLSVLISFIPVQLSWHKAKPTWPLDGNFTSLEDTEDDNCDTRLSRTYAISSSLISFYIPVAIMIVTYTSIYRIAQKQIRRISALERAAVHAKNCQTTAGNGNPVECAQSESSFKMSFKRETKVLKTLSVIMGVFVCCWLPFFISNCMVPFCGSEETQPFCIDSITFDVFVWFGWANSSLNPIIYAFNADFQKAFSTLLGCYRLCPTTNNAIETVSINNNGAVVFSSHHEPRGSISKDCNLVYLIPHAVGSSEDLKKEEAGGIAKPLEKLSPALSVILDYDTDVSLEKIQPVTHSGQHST
Chain of Delta-type opioid receptor (P33533 whole entry): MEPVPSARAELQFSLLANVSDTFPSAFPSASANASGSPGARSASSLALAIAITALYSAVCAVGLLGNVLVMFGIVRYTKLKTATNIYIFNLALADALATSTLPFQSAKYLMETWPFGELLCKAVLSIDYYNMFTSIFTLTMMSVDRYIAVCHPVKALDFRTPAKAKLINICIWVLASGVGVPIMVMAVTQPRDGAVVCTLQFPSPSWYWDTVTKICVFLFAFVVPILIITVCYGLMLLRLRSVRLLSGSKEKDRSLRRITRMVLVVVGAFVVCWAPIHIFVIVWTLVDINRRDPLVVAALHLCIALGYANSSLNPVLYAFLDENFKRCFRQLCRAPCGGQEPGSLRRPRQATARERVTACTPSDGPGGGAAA
Chain of D(2) dopamine receptor (P61169 whole entry): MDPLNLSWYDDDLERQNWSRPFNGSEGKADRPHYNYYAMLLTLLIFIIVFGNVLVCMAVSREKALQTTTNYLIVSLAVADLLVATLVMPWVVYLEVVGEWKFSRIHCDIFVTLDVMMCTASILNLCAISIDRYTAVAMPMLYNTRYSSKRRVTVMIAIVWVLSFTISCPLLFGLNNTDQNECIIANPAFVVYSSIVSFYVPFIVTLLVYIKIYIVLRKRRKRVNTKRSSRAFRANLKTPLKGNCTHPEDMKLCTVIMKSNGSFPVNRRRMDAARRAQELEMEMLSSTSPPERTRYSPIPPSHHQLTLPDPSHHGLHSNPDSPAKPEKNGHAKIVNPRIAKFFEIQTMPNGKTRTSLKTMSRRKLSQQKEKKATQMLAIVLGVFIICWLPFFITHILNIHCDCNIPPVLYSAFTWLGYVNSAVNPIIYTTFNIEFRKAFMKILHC

C[C@H]1CN(CC[C@H](O)C2CCCCC2)CC[C@@]1(C)c1cccc(O)c1
IC50 [1]: > 1000 nM
ED50 [2]: 0.04 mg/kg
IC50 [3]: > 1000 nM
IC50 [4]: > 1000 nM
IC50 [5]: > 5000 nM
IC50 [6]: > 1000 nM
Ki [7]: 5.2 nM
IC50 [8]: > 5000 nM
AD50 [9]: 0.05 mg/kg
AD50 [10]: 0.38 mg/kg
IC50 [11]: > 10000 nM
Ke [12]: 1.64 nM
Ke [13]: 0.31 nM
Ke [14]: 0.24 nM
